Two compounds from ChEMBL document CHEMBL1145773, “Design, synthesis, SAR, and molecular modeling studies of acylthiocarbamates: a novel series of potent non-nucleoside HIV-1 reverse transcriptase inhibitors structurally related to phenethylthiazolylthiourea derivatives” (J Med Chem, 2003) can be followed below.

SMILES strings stand for the structures.

The IC50 is the midpoint of a concentration-inhibition curve. One may read the EC50 as the concentration that produces a half-maximal response. Read a high EC50 as a less potent agent. The term EC90 denotes the concentration needed for an effect of 90%. Low readings indicate an effect from little substance, high ones a need for much substance. The CC50 is the concentration that lowers cell viability or growth by half. Higher therefore signals lower toxicity to the cells.

In experiment [1] the target is Human immunodeficiency virus type 1 reverse transcriptase (Human immunodeficiency virus 1, UniProt Q72547). Briefly: Activity of selected HIV-1 N-acylthiocarbamates in enzyme assay against Virion-Associated reverse transcriptase. The method, boiled down: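 Virion-associated RT from stock virus disrupted with 0.5% NP-40. Incubation 60 min at 37 °C, then acid-insoluble radioactivity counted on glass fiber filters.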

Experiment [2] relates to Human immunodeficiency virus 1. Description: Anti HIV-1 activity of selected N-acylthiocarbamates against Y181C resistant mutant. The class given is functional, organism-based. The method, boiled down:
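Acutely infected MT-4 cells (1 × 10⁴ cells/well) incubated at 37 °C with serial compound dilutions (DMSO stock, diluted in medium) and Y181C mutant virus (NIH N119; titer 1.3 × 10⁶ CCID₅₀/mL) dosed to cause full cytopathogenicity by day 4. Viability read by MTT; EC₅₀ = concentration giving 50% protection from virus-induced cytopathogenicity.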

Experiment [3] deals with Human immunodeficiency virus 1. Description: Concentration required to reduce the amount of p24 by 90% in HIV-1 infected C8166 cultures. Format: functional, organism-based. Conditions: Human immunodeficiency virus 1, C8166. The method, boiled down: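 C8166 cells (1 × 10^4/well) were infected with wt HIV-1 in the presence of graded compound concentrations, with DMSO stocks diluted in culture medium. After incubation at 37 °C, p24 antigen was measured by immunoenzymatic kit. EC90 is the concentration lowering p24 by 90%.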

The subject of another experiment is MT-4 (Homo sapiens). Description: Concentration required to reduce the viability of mock-infected MT-4 cells by 50% was determined by MTT method. The settings on record: MT4. Background: Formazan colour is commonly taken as a measure of viable cells.
A further experiment relates to MT4. Briefly: Selectivity index which is the ratio of CC50 and EC50 was determined. The class given is functional, Homo sapiens. The method, boiled down: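 MT-4 cells (1 × 10^4/well) were seeded with or without serial compound dilutions, then infected with HIV-1 IIIB at enough CCID50 for complete cytopathogenicity by day 4. Cultures were incubated at 37 °C and viability was read by MTT. […] Cytotoxicity was run in parallel on mock-infected cells, and SI = CC50/EC50. Data are means of three separate experiments.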

In the case of `O=C1c2ccccc2C(=O)N1CCOC(=S)N(C(=O)c1ccco1)c1ccc(Cl)cc1`, in experiment [1], inhibition was half-maximal at 2.3 µM (IC50). For the same compound, the midpoint of the response in experiment [2], the EC50, lay at 1.7 µM. In experiment [3], this compound came in with an EC90 of 0.005 µM. In the experiment on MT-4 (Homo sapiens), this compound yielded a CC50 of 41 µM. Besides, the SI in the experiment with MT4 is 5857.

As to `S=C(NCCc1ccccn1)Nc1ccc(Br)cn1` [TROVIRDINE], in experiment [1], half-maximal inhibition (IC50) was put at 4.2 µM. Further, the EC50 in experiment [2] amounted to 1.2 µM. It took 0.015 µM to reach the 90% level in experiment [3] (EC90). For the same compound, it took 60 µM to reach half-maximal cytotoxicity in the experiment on MT-4 (Homo sapiens) (CC50). Further, in the experiment on MT4, the SI is 3000.
